Thrombin inh: inhibitors of human thrombin; alpha-thrombin, Boc-VPR-AMC fluorogenic substrate cleavage; inhibition, % at 5 µM; 220,000 compounds, 0.26% hits;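 active means inhibition at or above 40%; inactive means inhibition below 40%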;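 further: 0% = enzyme with no compound and 100% = wells without enzyme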
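Test system: human alpha-thrombin protein / Dosing: one concentration per compound, 5 µM, with 0.2% DMSO / Medium: pH 7.5 Tris-saline with Tween 20 / Benchmarks: no-compound enzyme wells and no-enzyme blanks / Read-out basis: percent inhibition of thrombin substrate cleavage / Timing: reaction at room temperature / Measured by: fluorescence, ex 355 nm, em 460 nm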
FXIIa inh 1536: inhibitors of human coagulation factor XIIa; AID 800; purified FXIIa, Boc-QGR-AMC fluorogenic substrate, 2 h; P00748; inhibition, % at 5 µM; 220,000 compounds, 0.3% hits; in the data active means inhibition above about 40%;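 further: 0% = enzyme with no compound and 100% = blank without enzyme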
Hep lipid drop: modulators of hepatic lipid droplet formation | AML12 mouse hepatocytes, oleate lipid droplets, BODIPY imaging | inhibition, % at 6.5 µM | 240,000 compounds, 0.4% hits | AID 1656;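 active means lipid droplet intensity inhibited by at least 50%, with more than 500 cells counted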
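Material – AML12 mouse liver cells · Also added – oleate loading, 100 µM · Compound dosing – 6.5 µM single-point dosing · Times – overnight treatment with compound plus oleate · Measured by – fluorescence imaging, 20x objective, two fields per well · Read-out – percent inhibition of filter-corrected integrated lipid droplet intensity per well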
KLK5 inh: kallikrein 5 (human) inhibition; Q9Y337; recombinant hK5, fluorogenic AMC substrate cleavage; inhibition, % at 5 µM; 210,000 compounds, 0.59% hits; AID 873;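 active means inhibition of 40% or more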;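 further: 0% = enzyme controls without compound and 100% = no-enzyme blanks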
Target sequence (Q9Y337 67-293 limits assumed): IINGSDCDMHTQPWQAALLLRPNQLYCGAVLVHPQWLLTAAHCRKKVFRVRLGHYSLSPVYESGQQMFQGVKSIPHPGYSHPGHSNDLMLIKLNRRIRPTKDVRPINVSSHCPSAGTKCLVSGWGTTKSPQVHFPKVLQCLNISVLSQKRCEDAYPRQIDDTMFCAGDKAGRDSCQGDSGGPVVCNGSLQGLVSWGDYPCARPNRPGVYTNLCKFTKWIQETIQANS
FXIa inh 1536: inhibitors of human coagulation factor XIa. P03951. 220,000 compounds, 0.14% hits. purified FXIa, Boc-Glu-Ala-Arg-AMC fluorogenic substrate. inhibition, % at 5 µM;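 active means inhibition of at least 40%; inactive means inhibition below 40%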;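 further: fluorescence of freed AMC excited at 355 nm; 0% = enzyme without compound and 100% = no enzyme blank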
Calb biofilm kill: mixture kills Candida albicans biofilm cells. C. albicans biofilm persisters + clotrimazole, fluorescence viability; primary screen in compound mixtures of four per well. inhibition, % at 7.6 µM. 120,000 compounds, 0.02% hits. AID 1242;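 active means inhibition above 30.3% in the primary screen of four-compound pools, then above 30% when the compound was retested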;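 further: compounds exposed to preformed 24 h biofilms for 48 h; 0% = untreated biofilm control and 100% = clotrimazole plus chlorhexidine kill blank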
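Test system: C. albicans CAF4-2 wild-type biofilms; buffer or medium: RPMI/MOPS medium, pH 7.0; schedule: 24 h biofilm formation, then 48 h compound exposure, 37 °C; detection: Alamar Blue fluorescence; measure: percent inhibition of biofilm viability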
Active calls of the source: *; / = no result shown. Rows were chosen to be rich in hits. Some 1.1% of all compounds tested hit in one or more screens of this group.

SMILES	Thrombin inh	FXIIa inh 1536	Hep lipid drop	KLK5 inh	FXIa inh 1536	Calb biofilm kill
CN1CCN(C(=O)c2ccc(C(F)(F)F)cc2)CC1	25.1	23.7	-12.8	46.1*	27.6	9.5
Cc1nn(C(C)C(=O)NCCc2ccccc2)c(=O)c2cc3occc3n12 (stereo not drawn)	/	/	-8.6	/	/	/
Cc1ccc2c(c1)CC1(CN2C)C(=O)OC2(CCCCC2)OC1=O	60.9*	14.4	/	-20.2	15.0	/
O=C(NCc1ccc2c(c1)OCO2)c1c[nH]c2ccc(S(=O)(=O)N3CCOCC3)cc2c1=O	54.9*	12.7	/	-11.6	5.5	/
O=C(N/N=C/c1coc2ccccc2c1=O)c1cc(O)cc(O)c1	5.9	9.2	3.1	14.1	1.7	-1.0
COc1ccccc1Nc1ncc(C(=O)N2CCN(Cc3ccc(OC)c(OC)c3OC)CC2)c2ccccc12	-8.8	4.9	-9.5	-3.4	1.1	-6.4
CCOC(=O)C1(C)C=C(Nc2ccc(OC)cc2)C(=O)N1c1ccc(OC)cc1 (stereo not drawn)	-1.6	12.6	-5.9	12.7	4.0	6.3
Cc1ccc(S(=O)(=O)ON2C(=O)c3ccccc3C2=O)c(C)c1	61.6*	46.5*	6.0	13.4	57.3*	22.4
O=C1CC(C(=O)Nc2ccccc2)C2(CCCC2)O1 (stereo not drawn)	-3.6	-12.6	-7.2	-7.1	-15.6	/
COc1ccc(-c2ccc(-c3noc(-c4ccccc4C)n3)c(OC)n2)cc1	-7.1	2.5	-1.7	-7.5	-7.2	/
Cc1ccccc1N1CCN(Cc2c[nH]c3ccccc23)CC1	0.9	47.6*	-10.9	4.3	20.2	/
CC(CC(=O)NC1CCCC1)c1ccccc1 (stereo not drawn)	14.8	25.9	/	60.2*	2.3	/
COC(=O)C1=C(C(=O)OC)[C@@H]2Nc3ccccc3[C@@]23C[C@@H](C(=O)OC)N(C(C)=O)C3=N1	-2.8	4.7	/	-1.6	-0.1	10.7
CCCC(=O)n1nc(-c2cccnc2)nc1NCc1ccccc1	100.2*	10.2	-6.8	2.1	-2.2	-1.8
CC(=O)Nc1ccc(NC(=O)c2ccccc2N(C)S(=O)(=O)c2ccccc2)cc1	/	/	-20.3	/	/	/
Nc1ccc2nc(COc3ccccc3)[nH]c2c1	/	/	0.2	/	/	/
CCN(CC)c1ccc(/C=C(\C#N)C(=O)NCc2ccco2)cc1	12.7	17.9	-23.7	64.5*	5.3	10.0
O=S(=O)(N1CCCCC1)N1CCN(c2ccccc2F)CC1	1.0	47.7*	-3.0	5.7	14.7	/
O=C1c2ccccc2C(=O)N1CCc1nc2ccccc2c(=O)n1Cc1ccco1	10.6	28.6	/	57.1*	2.5	/
C#CCSc1nncn1C(=O)/C=C/c1ccccc1	90.2*	30.6	/	35.4	30.0	/
CCN(CC)C(=O)CSc1nc2ccccc2c(=O)n1CC	21.8	16.6	-0.4	87.5*	4.6	/
NC(=O)c1ccsc1NC(=O)CSc1nnc(C2CC2)n1Cc1ccccc1	59.2*	16.4	/	48.1*	9.7	/
Cc1cc(C)c(S(=O)(=O)ON2C(=O)c3ccccc3C2=O)cc1C	56.1*	38.2	/	29.0	71.8*	/
Cc1nc(-c2cnn(-c3ccccc3)c2)c2cc(C)oc2n1	66.9*	29.4	3.1	4.5	16.1	/
COc1ccccc1-n1c(SCC(N)=O)nc2sc3c(c2c1=O)CCC3	4.5	12.5	-2.3	6.7	6.2	2.7
SMILES	Thrombin inh	FXIIa inh 1536	Hep lipid drop	KLK5 inh	FXIa inh 1536	Calb biofilm kill
O=C(Cn1nc(-c2ccc(Cl)cc2)ccc1=O)NCC1CCCO1 (stereo not drawn)	17.3	16.2	/	51.0*	5.7	/
CN(C(=O)c1ccncc1)c1nnc(-c2cccnc2)s1	-8.4	-2.0	1.1	-17.2	-6.8	/
COCCCNC(=O)C(F)(F)C(F)(F)C(=O)NCCCOC	9.1	27.3	/	121.5*	19.3	/
CC(C)Nc1nc(NC(C)C)nc(N(C#N)C(C)C(=O)N(C)C)n1 (stereo not drawn)	0.8	10.7	-1.2	-6.0	3.8	14.5
O=C(NC(=S)NC1CCSC1=O)c1ccccc1Cl (stereo not drawn)	4.5	12.3	/	4.1	0.4	/
O=C(Nc1ccccc1)Nc1cccc(C(F)(F)F)c1	/	11.0	3.0	0.7	3.5	10.4
O=C(O)CCc1nn2c3ccccc3nc2n(Cc2ccccc2)c1=O	-5.6	10.1	-2.6	-1.6	-2.6	12.8
C=CCNC(=S)NNC(=O)CC12CC3CC(CC(C3)C1)C2	-0.8	5.8	-6.7	-10.4	1.6	34.1
Cc1onc(-c2ccccc2)c1C(=O)NCc1ccco1	0.4	12.5	/	6.4	-1.3	/
CCOC(=O)C1(C)C=C(Nc2cccc(OC)c2)C(=O)N1c1ccccc1 (stereo not drawn)	28.0	20.6	-44.5	43.7*	22.4	5.7
COc1ccc2nc(N(Cc3ccccc3)C(=O)CCNC(C)=O)sc2c1	/	/	-25.2	/	/	/
Cc1c(C(=O)N2CCCC2)c(S(=O)(=O)N2CCN(c3ccccc3F)CC2)c(C)n1C	/	/	-1.6	/	/	/
O=c1[nH]c2ccccc2nc1-c1ccccc1	10.9	18.2	11.8	111.9*	19.3	10.8
Cc1ccc(C(=O)N/N=C\c2c(C)nn(-c3ccccc3)c2Cl)cn1	12.4	10.5	0.7	40.8*	9.8	13.5
S=C(Nc1ccccc1Cl)N(Cc1ccccc1)Cc1ccccn1	4.7	5.4	-6.3	-8.7	-0.9	8.4
Cc1cc(C)nc(-n2nc(C)cc2Nc2ccccc2)n1	104.0*	-2.1	1.5	54.5*	-2.2	/
CCCn1cc(C(=O)OCC)c(=O)c2cc(F)c(F)cc21	4.2	31.2	-15.0	23.1	64.9*	16.1
CCCCSc1nc2c(cc1C#N)CCC2	13.7	1.9	0.6	103.7*	5.2	/
Cc1sc(NC(=O)c2ccco2)c(CN2CCN(c3ccc(F)cc3)CC2)c1C	2.2	57.2*	-88.2	-15.7	29.7	/
O=C(Nc1ccc(Br)cc1)c1cccc(S(=O)(=O)Nc2cnc3ccccc3c2)c1	0.4	15.3	0.2	-5.5	7.1	9.5
O=C(Cc1cccs1)Nc1nnc(CCc2ccccc2)s1	54.4*	15.5	-3.0	42.8*	40.7*	/
Cc1ccc(NC(=O)CSCc2cc(=O)n3ccsc3n2)c(C)c1	/	/	4.4	/	/	/
COC(=O)c1cccc(OCC(O)Cn2ccnc2)c1 (stereo not drawn)	3.3	6.7	/	-21.2	8.5	/
Cc1ccc(C(=O)n2nc(-c3cccnc3)nc2N)cc1	82.3*	93.9*	-0.1	73.7*	48.0*	/
O=C(CCc1ccc(O)cc1)N/N=C/c1coc2ccccc2c1=O	58.3*	7.7	9.6	0.4	1.9	13.0
CN(CCCC(=O)N1CCCC(C(N)=O)C1)S(=O)(=O)c1ccc(F)cc1 (stereo not drawn)	/	/	0.7	/	/	/
CC(C)Oc1ccc(CNC(=S)N/N=C/c2ccc([N+](=O)[O-])cc2)cc1	-8.4	53.3*	-14.5	-12.2	-4.3	/
Fc1ccc(CN2C3=NCCN3c3ccccc32)cc1	-3.2	5.4	-4.8	0.6	0.8	18.8
COc1ccc(C(=O)N2CCC3(CC2)NCCc2[nH]cnc23)cc1OC	/	/	-0.7	/	/	/
